In ChEMBL document CHEMBL3232887, “Propargyl-linked antifolates are dual inhibitors of Candida albicans and Candida glabrata” (J Med Chem, 2014):
≈ marks a conversion by molar mass, not a printed value. Calls of active or inactive are those of the source. The rule behind the calls is not given here.

How the values were obtained:
Nakaseomyces glabratus = test: Antifungal activity against Candida glabrata NCCLS84 after 24 hrs by Alamar Blue assay; conditions: NCCLS84, 24 h
Candida albicans [1] = test: Antifungal activity against Candida albicans NCCLS84 after 24 hrs by XTT assay; format: functional; conditions: SC5314, 24 h, in the assay text read “SC5314” for “NCCLS84”
[2] = Selectivity ratio of IC50 for human DHFR to IC50 for Candida glabrata DHFR
[3] = Inhibition of Candida glabrata DHFR using dihydrofolate as substrate preincubated for 5 mins followed by substrate addition in presence of NADPH; set-up: species or system Nakaseomyces glabratus
In short: (§1)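 Racemic inhibitor from DMSO stock (<2% DMSO in assay) was preincubated 5 min with enzyme and 100 μM NADPH. NADPH consumption was followed at 340 nm for 1 min at 25 °C, in triplicate.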

[4] = Selectivity ratio of IC50 for human DHFR to IC50 for Candida albicans DHFR
Dihydrofolate reductase [5] = biological target: T1, Dihydrofolate reductase (Candida albicans, UniProt P22906); test: Inhibition of Candida albicans DHFR using dihydrofolate as substrate preincubated for 5 mins followed by substrate addition in presence of NADPH
T1 sequence (P22906 whole entry): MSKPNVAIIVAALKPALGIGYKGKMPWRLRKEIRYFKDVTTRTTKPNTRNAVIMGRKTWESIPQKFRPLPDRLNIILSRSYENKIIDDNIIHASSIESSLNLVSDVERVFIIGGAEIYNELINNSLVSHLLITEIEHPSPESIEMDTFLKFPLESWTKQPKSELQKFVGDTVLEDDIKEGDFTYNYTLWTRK
In short: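 Consumption of NADPH followed at 340 nm for 1 min at 25 °C. Buffer: 20 mM TES pH 7.0, 50 mM KCl, 10 mM 2-mercaptoethanol, 0.5 mM EDTA, 1 mg/mL BSA. Saturating 100 μM NADPH and 100 μM dihydrofolate, limiting enzyme. Racemic inhibitor was added from DMSO stocks at under 2% DMSO final. Triplicate runs.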

Dihydrofolate reductase [6] = biological target: T2, Dihydrofolate reductase (Homo sapiens, UniProt P00374); test: Inhibition of human DHFR using dihydrofolate as substrate preincubated for 5 mins followed by substrate addition in presence of NADPH
T2 sequence (P00374 whole entry): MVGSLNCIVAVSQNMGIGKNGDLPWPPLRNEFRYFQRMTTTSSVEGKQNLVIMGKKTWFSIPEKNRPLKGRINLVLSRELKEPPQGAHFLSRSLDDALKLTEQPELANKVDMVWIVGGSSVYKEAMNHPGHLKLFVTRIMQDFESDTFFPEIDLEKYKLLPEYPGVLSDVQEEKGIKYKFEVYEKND
In short: as §1

MCF10 = test: Cytotoxicity against human MCF10 cells; format: cell-based
Candida albicans [7] = test: Antifungal activity against Candida albicans after 24 hrs by assay in presence of 0.01% Triton X-100
[8] = Kinetic solubility of the compound in water after 30 mins by HPLC analysis; format: physicochemical; conditions: read-out: Kinetic_solubility
[9] = Kinetic solubility of the compound in water after 30 mins by HPLC analysis in presence of 0.02% HPMC; format: physicochemical; conditions: water with 0.02% HPMC; read-out: Kinetic_solubility
Candida albicans [10] = test: Antifungal activity against Candida albicans after 24 hrs by assay
Candida albicans [11] = test: Antifungal activity against Candida albicans NCCLS84 at 100 ug/ml after 24 hrs by XTT assay; format: functional, organism-based

Structure (SMILES) | MIC (Nakaseomyces glabratus) [µg/mL] | MIC (Candida albicans [1]) [µg/mL] | IC50 [3] [nM] | IC50 (Dihydrofolate reductase [5]) [nM] | IC50 (Dihydrofolate reductase [6]) [nM] | IC50 (MCF10) [nM] | also measured
CCc1nc(N)nc(N)c1C#CC(C)c1ccc(-c2ccccc2)cc1OC (stereo unspecified) | 1.6 (≈ 4.3 µM) | 6.3 (≈ 16.9 µM) | 31 | 49 | 172 | – | Ratio IC50 [2]: 6; Ratio IC50 [4]: 4
CCc1nc(N)nc(N)c1C#CC(C)c1ccc(-c2ccccc2)cc1 (stereo unspecified) | 3.1 (≈ 9.05 µM) | 7.5 (≈ 21.9 µM) | 6 | 23 | 174 | 505000 | –
CCc1nc(N)nc(N)c1C#CC(C)c1cc(OC)cc(-c2ccncc2)c1 (stereo unspecified) | 1.3 (≈ 3.48 µM) | 25 (≈ 66.9 µM) | – | – | – | – | MIC (Candida albicans [7]): 6.25 µg/mL
CCc1nc(N)nc(N)c1C#CC(C)c1ccc(-c2ccncc2)cc1OC (stereo unspecified) | 0.78 (≈ 2.09 µM) | 25 (≈ 66.9 µM) | 19 | 33 | 127 | 216000 | –
CCc1nc(N)nc(N)c1C#CC(C)c1ccc(-c2ccccc2)nc1 (stereo unspecified) | 0.78 (≈ 2.27 µM) | 0.39 (≈ 1.14 µM) | 23 | – | – | 148000 | solubility kinetic at 0.5 h [8]: 20 µg/mL (≈ 58.2 µM)
COc1cc(-c2ccccc2)ccc1C(C)C#Cc1c(C)nc(N)nc1N (stereo unspecified) | 0.39 (≈ 1.09 µM) | 1.6 (≈ 4.46 µM) | – | 20 | 340 | 74000 | solubility kinetic at 0.5 h [9]: 25 µg/mL
COc1cc(-c2ccccc2)cc(C(C)C#Cc2c(C)nc(N)nc2N)c1 (stereo unspecified) | – | 23 (≈ 64.2 µM) | 7.3 | – | – | – | –
CCc1nc(N)nc(N)c1C#CC(C)c1ccc(-c2ccc(F)cc2)cc1OC (stereo unspecified) | 7.5 (≈ 19.2 µM) | 1.8 (≈ 4.61 µM) | – | 43 | 148 | 60000 | –
CCc1nc(N)nc(N)c1C#CC(C)c1ccc(-c2ccc(N(C)C)cc2)cc1OC (stereo unspecified) | – | – | – | – | – | – | MIC (Candida albicans [10]): inactive
CCc1nc(N)nc(N)c1C#CC(C)c1ccc(-c2ccc(O)cc2)cc1OC (stereo unspecified) | – | – | – | – | – | 148000 | Activity (Candida albicans [11]): inactive
CCc1nc(N)nc(N)c1C#CC(C)c1ccc(-c2ccc(C)cc2)cc1OC (stereo unspecified) | 1.6 (≈ 4.14 µM) | 3.1 (≈ 8.02 µM) | 22 | 48 | 208 | – | Ratio IC50 [2]: 9; Ratio IC50 [4]: 4
CCc1nc(N)nc(N)c1C#CC(C)c1ccc(-c2ccc(C(=O)OC)cc2)cc1OC (stereo unspecified) | – | – | – | – | – | 96000 | –
CCc1nc(N)nc(N)c1C#CC(C)c1ccc(-c2ccc(C#N)cc2)cc1OC (stereo unspecified) | – | – | – | – | – | 50000 | –
CCc1nc(N)nc(N)c1C#CC(C)c1ccc(-c2ccc(C)cc2)nc1 (stereo unspecified) | 0.2 (≈ 0.56 µM) | 0.39 (≈ 1.09 µM) | 27 | – | – | – | Activity (Candida albicans [7]): Active; solubility kinetic at 0.5 h [8]: 15 µg/mL (≈ 42 µM)
COc1cc(C(C)C#Cc2c(C)nc(N)nc2N)ccc1-c1ccccc1 (stereo unspecified) | 0.78 (≈ 2.18 µM) | 6.25 (≈ 17.4 µM) | – | – | – | 80000 | –
COc1cc(C(C)C#Cc2c(C)nc(N)nc2N)c(OC)cc1-c1ccccc1 (stereo unspecified) | 1.6 (≈ 4.12 µM) | 3.1 (≈ 7.98 µM) | 8.2 | 36 | 314 | – | –
CCc1nc(N)nc(N)c1C#CC(C)c1ccc(-c2ccc(OC(N)=O)cc2)cc1OC (stereo unspecified) | – | – | – | – | – | – | MIC (Candida albicans [10]): inactive
CCc1nc(N)nc(N)c1C#CC(C)c1cnc(-c2ccccc2)nc1 (stereo unspecified) | 0.78 (≈ 2.26 µM) | 0.19 (≈ 0.552 µM) | 22 | – | – | 216000 | solubility kinetic at 0.5 h [8]: 60 µg/mL (≈ 174 µM)
